Source: ChEMBL document CHEMBL1124654, “Synthesis and investigation of effects of 2-[4- [[(arylamino)carbonyl]amino]phenoxy]-2-methylpropionic acids on the affinity of hemoglobin for oxygen: structure-activity relationships” (1989)
Where “and” joins values, the source holds several entries; their conditions need not be identical. Equal entries are not always repeated.

Legend:
Type in all cases: functional
Homo sapiens [1] = organism: Homo sapiens; assay: Ability of 1 mM to reduce affinity of hemoglobin for oxygen is assessed from 50% partial pressure of oxygen in membrane free hemoglobin solution
Procedure, shortened: (§1)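 Membrane-free hemoglobin: erythrocytes washed five times in 0.15 M NaCl, lysed in 5 volumes of water, filtered through paper and then down to 0.22 µm. Compound dissolved in 0.1 M HEPES, pH 7.4, hemoglobin added to a final 12.5 ± 0.5 µM, incubated 30 min at 37 °C. P50 taken from the O2-dissociation curve. Initial screen at 1 mM in duplicate.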

[2] = target: Hemoglobin HbA (Homo sapiens) (UniProt P69905+P68871); assay: Ratio of effect of compound on affinity of hemoglobin for oxygen to that of control
Sequence of Hemoglobin HbA (Homo sapiens) (P68871 2-147 partner limits assumed): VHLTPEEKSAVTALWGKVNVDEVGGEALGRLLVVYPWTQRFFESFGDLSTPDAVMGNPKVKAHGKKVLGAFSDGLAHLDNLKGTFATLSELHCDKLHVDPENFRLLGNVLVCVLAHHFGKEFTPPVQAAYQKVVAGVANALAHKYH
Sequence of Hemoglobin HbA (Homo sapiens) (P69905 2-142 limits assumed): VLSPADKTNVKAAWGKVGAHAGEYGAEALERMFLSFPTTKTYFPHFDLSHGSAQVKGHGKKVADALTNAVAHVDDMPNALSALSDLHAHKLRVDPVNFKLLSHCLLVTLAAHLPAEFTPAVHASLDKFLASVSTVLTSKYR
Procedure, shortened: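 Mean P50 with compound divided by mean P50 of the respective controls. P50 measured from O2-dissociation curves at 37 °C after 30 min in 0.1 M HEPES, pH 7.4, with hemoglobin at 12.5 ± 0.5 µM, in intact red cells or membrane-free hemoglobin.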

Homo sapiens [3] = organism: Homo sapiens; assay: Ability of 1 mM compound to reduce affinity of hemoglobin for oxygen is assessed from 50% partial pressure of oxygen in intact red cells
Procedure, shortened: (§2)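 Intact red cells: 30-µL aliquots of fresh heparinized normal whole blood added to 5 mL of compound diluted in 0.1 M HEPES, pH 7.4; final hemoglobin 12.5 ± 0.5 µM by spectrophotometry. Equilibrated 30 min at 37 °C, then oxygenated in the instrument chamber. P50 (mmHg PO2 at 50% deoxygenation) read from the O2-dissociation curve. Initial screen at 1 mM in duplicate.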

Homo sapiens [4] = organism: Homo sapiens; assay: Ability of 0.2 mM to reduce affinity of hemoglobin for oxygen is assessed from 50% partial pressure of oxygen in intact red cells; procedure, shortened: as §2
Homo sapiens [5] = organism: Homo sapiens; assay: Ability of 0.2 mM to reduce affinity of hemoglobin for oxygen is assessed from 50% partial pressure of oxygen in membrane free hemoglobin solution; procedure, shortened: as §1
Homo sapiens [6] = organism: Homo sapiens; assay: Ability of 0.5 mM to reduce affinity of hemoglobin for oxygen is assessed from 50% partial pressure of oxygen in membrane free hemoglobin solution; procedure, shortened: as §1
Homo sapiens [7] = organism: Homo sapiens; assay: Ability of 0.5 mM to reduce affinity of hemoglobin for oxygen is assessed from 50% partial pressure of oxygen in intact red cells; procedure, shortened: as §2
Homo sapiens [8] = organism: Homo sapiens; assay: Ability of 1 mM to reduce affinity of hemoglobin for oxygen is assessed from 50% partial pressure of oxygen in intact red cells; procedure, shortened: as §2
Homo sapiens [9] = organism: Homo sapiens; assay: Ability of 0.1 mM to reduce affinity of hemoglobin for oxygen is assessed from 50% partial pressure of oxygen in intact red cells; procedure, shortened: as §2
Homo sapiens [10] = organism: Homo sapiens; assay: Ability of 0.05 mM to reduce affinity of hemoglobin for oxygen is assessed from 50% partial pressure of oxygen in intact red cells; procedure, shortened: as §2
Homo sapiens [11] = organism: Homo sapiens; assay: Ability of 0.05 mM to reduce affinity of hemoglobin for oxygen is assessed from 50% partial pressure of oxygen in membrane free hemoglobin solution; procedure, shortened: as §1
Homo sapiens [12] = organism: Homo sapiens; assay: Ability of 0.1 mM to reduce affinity of hemoglobin for oxygen is assessed from 50% partial pressure of oxygen in membrane free hemoglobin solution; procedure, shortened: as §1

Compound | P50 (Homo sapiens [1]) | Ratio [2] | P50 (Homo sapiens [3]) | P50 (Homo sapiens [6]) | also measured
CC(C)(Oc1ccc(-c2ccccc2)cc1)C(=O)O | 7 mmHg | 1 and 1.63 | 15.5 mmHg | – | –
CC(C)(Oc1ccc(CC(NC(=O)c2ccc(Cl)cc2)C(=O)O)cc1)C(=O)O (stereo unspecified) | 7.5 mmHg | 1.07 and 1.26 | 12 mmHg | – | –
COc1ccc(NC(=O)Nc2ccc(OC(C)(C)C(=O)O)cc2)cc1OC | 14.5 mmHg | 2.07 and 1 | 8.5 mmHg | – | –
CC(C)(Oc1ccc(NC(=O)Nc2ccc(C=O)cc2)cc1)C(=O)O | 15 mmHg | 2.3 and 2.15 | 20.5 mmHg | – | –
O=C(O)COc1ccc(NC(=O)Nc2ccc(Cl)c(Cl)c2)cc1 | – | 1.14 [middle of 4 runs] | – | 10 mmHg | P50 (Homo sapiens [4]): 11.5 mmHg; P50 (Homo sapiens [5]): 8 mmHg; P50 (Homo sapiens [7]): 13 mmHg
CC(C)(Oc1ccc(NC(=O)c2ccc(Cl)cc2)cc1)C(=O)O | 39 mmHg | 5.35 [middle of 4 runs] | – | 27 mmHg | P50 (Homo sapiens [8]): 37.5 mmHg and 19 mmHg
CC(C)(Oc1ccc(NC(=O)Nc2cc(Cl)cc(Cl)c2)cc1)C(=O)O | – | 4.43 [middle of 4 runs] | – | 44.5 mmHg | P50 (Homo sapiens [4]): 22.75 mmHg; P50 (Homo sapiens [5]): 20.5 mmHg; P50 (Homo sapiens [7]): 51 mmHg
CC(C)(Oc1ccc(NC(=O)Nc2cc(F)cc(F)c2)cc1)C(=O)O | 15.2 mmHg | 1.99 [middle of 4 runs] | – | 12.2 mmHg | P50 (Homo sapiens [7]): 15 mmHg; P50 (Homo sapiens [8]): 21 mmHg
CC(C)(Oc1ccc(NC(=O)Nc2ccc(F)cc2)cc1)C(=O)O | 18 mmHg | 2 and 1.38 | 12.5 mmHg | – | –
CC(C)(Oc1ccc(NC(=O)Nc2ccc(Cl)cc2Cl)cc1)C(=O)O | – | 2.04 [middle of 4 runs] | – | 15.5 mmHg | P50 (Homo sapiens [4]): 14.75 mmHg; P50 (Homo sapiens [5]): 9.75 mmHg; P50 (Homo sapiens [7]): 21.25 mmHg
CC(C)(Oc1ccc(NS(=O)(=O)Cc2ccccc2)cc1)C(=O)O | 9.16 mmHg | 1.34 and 1.64 | 11.5 mmHg | – | –
CC(C)(Oc1ccc(CCNC(=O)c2cc(Cl)cc(Cl)c2)cc1)C(=O)O | 12.5 mmHg | 1.78 and 1.42 and 2.33 | – | 10 mmHg | P50 (Homo sapiens [7]): 17.75 mmHg; P50 (Homo sapiens [8]): 22.75 mmHg
CC(C)(Oc1ccc(CCNC(=O)c2ccc(Cl)cc2)cc1)C(=O)O [BEZAFIBRATE] | 14.2 mmHg | 1.63 [middle of 4 runs] | – | 9 mmHg | P50 (Homo sapiens [7]): 14.5 mmHg; P50 (Homo sapiens [8]): 17 mmHg
CC(C)(Oc1ccc(NC(=O)Nc2ccc3c(c2)OCO3)cc1)C(=O)O | 14 mmHg | 2.15 and 1.05 | – | – | P50 (Homo sapiens [8]): 9.5 mmHg
CC(C)(Oc1ccc(NC(=O)Nc2cc(Cl)ccc2Cl)cc1)C(=O)O | – | 2.56 [middle of 4 runs] | – | 18 mmHg | P50 (Homo sapiens [4]): 15.83 mmHg; P50 (Homo sapiens [5]): 11.5 mmHg; P50 (Homo sapiens [7]): 23.75 mmHg
CC(C)(Oc1ccc(NC(=O)Nc2ccc(O)cc2)cc1)C(=O)O | 11 mmHg | 1.68 and 1.21 | 8.5 mmHg | – | –
CC(C)(Oc1ccc(NC(=O)Nc2ccc(C(=O)O)cc2)cc1)C(=O)O | 8 mmHg | 1.14 and 1 | 9 mmHg | – | –
CC(C)(Oc1ccc(NC(=O)Nc2cccc(Cl)c2)cc1)C(=O)O | 22 mmHg | 2.89 and 1.5 | 17.75 mmHg | – | –
Cc1ccc(NC(=O)Nc2ccc(OC(C)(C)C(=O)O)cc2)cc1C | 27.2 mmHg | 2.53 [middle of 4 runs] | 18.5 mmHg | 16.5 mmHg | P50 (Homo sapiens [7]): 14.5 mmHg

Compound | P50 (Homo sapiens [1]) | Ratio [2] | P50 (Homo sapiens [3]) | P50 (Homo sapiens [6]) | also measured
Cc1ccc(NC(=O)Nc2ccc(OC(C)(C)C(=O)O)cc2)cc1 | 26 mmHg | 2.88 and 1.72 | 15.5 mmHg | – | –
CC(C)(Oc1ccc(NC(=O)Nc2ccc(Cl)c(Cl)c2)cc1)C(=O)O | – | 2.29 [middle of 4 runs] | – | 28.5 mmHg | P50 (Homo sapiens [4]): 15.5 mmHg; P50 (Homo sapiens [5]): 14.2 mmHg; P50 (Homo sapiens [7]): 23.5 mmHg
CC(C)(Oc1ccc(NC(=O)Nc2cc(Cl)c(Cl)cc2Cl)cc1)C(=O)O | – | – | – | – | P50 (Homo sapiens [4]): 31 mmHg; P50 (Homo sapiens [9]): 17.75 mmHg; P50 (Homo sapiens [10]): 14.25 mmHg; P50 (Homo sapiens [11]): 9 mmHg; P50 (Homo sapiens [12]): 12 mmHg; P50 (Homo sapiens [5]): 16.8 mmHg
CC(C)(Oc1ccc(NC(=O)Nc2ccccc2)cc1)C(=O)O | 10 mmHg | 1.42 and 1.05 | 10 mmHg | – | –
CC(C)(Oc1ccc(NC(=O)Nc2ccc(Cl)cc2)cc1)C(=O)O | 21.8 mmHg | 2.7 and 1.64 | 19.5 mmHg | – | –
CC(C)(Oc1ccc(NC(=O)Nc2cc([N+](=O)[O-])ccc2Cl)cc1)C(=O)O | 23.5 mmHg | 3.61 and 4.21 | 40 mmHg | – | –
CC(C)(Oc1ccc(NC(=O)Nc2cccc(Cl)c2Cl)cc1)C(=O)O | – | 2.46 [middle of 4 runs] | – | 16 mmHg | P50 (Homo sapiens [4]): 18.5 mmHg; P50 (Homo sapiens [5]): 12.5 mmHg
CC(C)(Oc1ccc(NC(=O)Nc2ccccc2Cl)cc1)C(=O)O | 14.2 mmHg | 1.75 and 1.42 | 16.2 mmHg | – | –
CC(C)(Oc1ccc(NC(=O)Nc2ccc(Cl)c([N+](=O)[O-])c2)cc1)C(=O)O | 43.5 mmHg | 5.43 [middle of 4 runs] | – | 30 mmHg | P50 (Homo sapiens [7]): 40 mmHg; P50 (Homo sapiens [8]): 52.5 mmHg
CCOC(=O)Nc1ccc(NC(=O)Nc2ccc(OC(C)(C)C(=O)O)cc2)cc1 | 10.5 mmHg | 1.61 and 1.27 | 11.5 mmHg | – | –
COc1cc(NC(=O)Nc2ccc(OC(C)(C)C(=O)O)cc2)cc(OC)c1OC | 11.5 mmHg | 1.64 and 1.05 | 9.5 mmHg | – | –
CC(C)(Oc1ccc(NC(=N)Nc2ccc(Cl)cc2)cc1)C(=O)O | 9 mmHg | 1.14 and 1.39 | 16 mmHg | – | –
Cc1cc(C)c(NC(=O)Nc2ccc(OC(C)(C)C(=O)O)cc2)c(C)c1 | 6.5 mmHg | 1 and 1.26 | 12 mmHg | – | –
CC(C)(Oc1ccc(NC(=O)COc2ccc(Cl)cc2)cc1)C(=O)O | 9.25 mmHg | 1.27 and 1.84 | 17.5 mmHg | – | –
COc1ccc(NC(=O)Nc2ccc(OC(C)(C)C(=O)O)cc2)cc1 | 19 mmHg | 2.11 and 1.25 | 12.5 mmHg | – | –
CC(C)(Oc1ccc(NC(=O)c2cc(Cl)cc(Cl)c2)cc1)C(=O)O | 16 mmHg | 2.34 [middle of 4 runs] | – | 12.2 mmHg | P50 (Homo sapiens [7]): 19.66 mmHg; P50 (Homo sapiens [8]): 25.33 mmHg
CC(C)(Oc1ccc(NC(=O)Nc2ccccc2O)cc1)C(=O)O | 12.5 mmHg | 1.91 and 1.42 | 10 mmHg | – | –
CC(C)(Oc1ccc(NC(=O)CNC(=O)c2ccc(Cl)cc2)cc1)C(=O)O | 8.5 mmHg | 1.14 and 1.36 | 12 mmHg | – | –
CC(=O)Oc1ccc(NC(=O)Nc2ccc(OC(C)(C)C(=O)O)cc2)cc1 | 11.5 mmHg | 1.64 and 1.77 | 16 mmHg | – | –
